ChEMBL document CHEMBL1133976, “Orally bioavailable, indole-based nonpeptide GnRH receptor antagonists with high potency and functional activity” (Bioorg Med Chem Lett, 2001)
pIC50: −log10 of the molar value.

Columns and labels:
[1] = biological target: T1, Gonadotropin-releasing hormone receptor (Homo sapiens, UniProt P30968); assay: In vitro functional antagonism via inhibition of GnRH-stimulated phosphatidylinositol (PI) hydrolysis in cloned Chinese hamster ovary (CHO) cells stably expressing the human GnRH receptor.; format: cell-based
T1 sequence (P30968 whole entry): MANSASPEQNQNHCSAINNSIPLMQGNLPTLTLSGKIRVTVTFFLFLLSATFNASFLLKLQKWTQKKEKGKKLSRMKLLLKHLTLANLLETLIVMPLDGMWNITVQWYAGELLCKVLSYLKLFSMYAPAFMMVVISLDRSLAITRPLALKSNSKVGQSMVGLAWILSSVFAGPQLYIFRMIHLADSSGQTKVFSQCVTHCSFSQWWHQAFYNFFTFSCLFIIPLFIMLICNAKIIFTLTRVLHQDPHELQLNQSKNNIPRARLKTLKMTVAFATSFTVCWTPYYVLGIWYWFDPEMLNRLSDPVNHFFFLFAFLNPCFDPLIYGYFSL
Procedure, shortened: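 Functional antagonism read as inhibition of GnRH-stimulated phosphatidylinositol hydrolysis in cloned CHO cells stably expressing human GnRH receptor; IC50 reported in nM.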

[2] = biological target: T1, Gonadotropin-releasing hormone receptor; assay: Binding inhibition towards human pituitary gonadotropin-releasing hormone receptor using [125I]buserelin.
Procedure, shortened: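 Competition binding against the agonist radioligand [125I]buserelin at human pituitary GnRH receptor, run in the presence of 0.1% BSA; IC50 reported in nM.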

[3] = Oral bioavailability in dog; format: ADME, organism-based, Canis lupus familiaris; details: in vivo
[4] = Oral bioavailability in Rhesus monkey; format: ADME, organism-based, Macaca mulatta; details: in vivo
[5] = Oral bioavailability in rat; format: ADME, organism-based; details: in vivo

Structure (SMILES) | pIC50 [1] | pIC50 [2] | bioavailability [3] [%] | bioavailability [4] [%] | bioavailability [5] [%]
Cc1cc(C)cc(-c2[nH]c3ccc(C(C)(C)C(=O)N4CCN(C(=O)OC(C)(C)C)CC4)cc3c2[C@H](C)CNCCCCc2ccncc2)c1 | 6.66 | 8.21 |  |  | 
Cc1cc(C)cc(-c2[nH]c3ccc(C(C)(C)C(=O)N4CCC(C)(C)CC4)cc3c2[C@H](C)CNCCCCc2ccncc2)c1 | 7.41 | 8.89 |  |  | 
Cc1cc(C)cc(-c2[nH]c3ccc(C(C)(C)C(=O)N4CC5CCC4CC5)cc3c2[C@H](C)CNCCc2cccn(C)c2=O)c1 | 7.09 | 8.28 |  |  | 
COc1ccc(CCNC[C@@H](C)c2c(-c3cc(C)cc(C)c3)[nH]c3ccc(C(C)(C)C(=O)N4CC5CCC4CC5)cc23)cn1 | 7.96 | 9.00 |  |  | 
Cc1cc(C)cc(-c2[nH]c3ccc(C(C)(C)C(=O)N4C5CCC4CC5)cc3c2CCNCCCCc2ccncc2)c1 |  | 8.85 |  |  | 
Cc1cc(C)cc(-c2[nH]c3ccc(C(C)(C)C(=O)N4C5CCCCC5C5CCCCC54)cc3c2[C@H](C)CNCCCCc2ccncc2)c1 (some centres undefined) | 7.51 | 7.68 |  |  | 
Cc1cc(C)cc(-c2[nH]c3ccc(C(C)(C)C(=O)N4CCC5(CC4)OCCO5)cc3c2[C@H](C)CNCCCCc2ccncc2)c1 | 7.18 | 9.22 |  |  | 
COCn1cc(CCNC[C@@H](C)c2c(-c3cc(C)cc(C)c3)[nH]c3ccc(C(C)(C)C(=O)N4CC5CCC4CC5)cc23)ccc1=O | 8.41 | 9.40 |  |  | 
Cc1cc(C)cc(-c2[nH]c3ccc(C(C)(C)C(=O)N4CC5CCC4CC5)cc3c2[C@H](C)CNCCc2ccc(O)nc2)c1 | 9.00 | 9.52 |  |  | 
Cc1cc(C)cc(-c2[nH]c3ccc(C(C)(C)C(=O)N4CC5CCC4CC5)cc3c2[C@H](C)CNCCc2cc(C)c(=O)n(C)c2)c1 | 8.40 | 9.22 | 35 | 4 | 
Cc1cc(C)cc(-c2[nH]c3ccc(C(C)(C)C(=O)N4C[C@H]5CC[C@@H]4C5)cc3c2[C@H](C)CNCCc2ccncc2)c1 | 8.72 | 8.92 | 8.5 |  | 
Cc1cc(C)cc(-c2[nH]c3ccc(C(C)(C)C(=O)N4C[C@H]5CCCC[C@H]5C4)cc3c2[C@H](C)CNCCCCc2ccncc2)c1 | 7.18 | 8.85 |  |  | 
Cc1cc(C)cc(-c2[nH]c3ccc(C(C)(C)C(=O)N4C5CCC4CC5)cc3c2[C@H](C)CNCCc2ccncc2)c1 | 8.15 | 9.10 | 14 | 6.4 | 23
Cc1cc(C)cc(-c2[nH]c3ccc(C(C)(C)C(=O)N(CC(C)C)CC(C)C)cc3c2[C@H](C)CNCCCCc2ccncc2)c1 | 7.85 | 8.25 |  |  | 
Cc1cc(C)cc(-c2[nH]c3ccc(C(C)(C)C(=O)N4CC5CCC4CC5)cc3c2[C@H](C)CNCCc2ccc(=O)n(C)c2)c1 | 8.85 | 9.70 |  |  | 
Cc1cc(C)cc(-c2[nH]c3ccc(C(C)(C)C(=O)N4C[C@H]5CC[C@@H]4C5)cc3c2[C@H](C)CNCCCCc2ccncc2)c1 | 8.40 | 9.00 |  |  | 
Cc1cc(C)cc(-c2[nH]c3ccc(C(C)(C)C(=O)N4CC5CCCC4C5)cc3c2[C@H](C)CNCCCCc2ccncc2)c1 (some centres undefined) | 8.17 | 8.32 |  |  | 
Cc1cc(C)cc(-c2[nH]c3ccc(C(C)(C)C(=O)N4CC5(C)CC4CC(C)(C)C5)cc3c2[C@H](C)CNCCCCc2ccncc2)c1 (some centres undefined) | 8.19 | 8.32 |  |  | 
Cc1cc(C)cc(-c2[nH]c3ccc(C(C)(C)C(=O)N4CC5CCC4CC5)cc3c2[C@H](C)CNCCc2ccncc2)c1 | 8.14 | 9.22 | 25 | 21 | 8
Cc1cc(C)cc(-c2[nH]c3ccc(C(C)(C)C(=O)N4CC5CCC4CC5)cc3c2[C@H](C)CNCCCCc2ccncc2)c1 | 8.55 | 9.00 | 7 |  | 14
Cc1cc(C)cc(-c2[nH]c3ccc(C(C)(C)C(=O)N4CC5CCC4CC5)cc3c2[C@H](C)CNCCc2cccnc2)c1 | 8.59 | 9.22 | 12 |  | 
CCS(=O)(=O)N1CCN(C(=O)C(C)(C)c2ccc3[nH]c(-c4cc(C)cc(C)c4)c([C@H](C)CNCCCCc4ccncc4)c3c2)CC1 | 6.91 | 8.36 |  |  | 
Cc1cc(C)cc(-c2[nH]c3ccc(C(C)(C)C(=O)N4C5CCCC4CC5)cc3c2[C@H](C)CNCCCCc2ccncc2)c1 | 8.06 | 9.10 |  |  | 
Cc1cc(C)cc(-c2[nH]c3ccc(C(C)(C)C(=O)N4CCC5(CCCC5)CC4)cc3c2[C@H](C)CNCCCCc2ccncc2)c1 | 7.03 | 8.57 |  |  | 
Cc1cc(C)cc(-c2[nH]c3ccc(C(C)(C)C(=O)N4CC(C)(C)C4)cc3c2[C@H](C)CNCCCCc2ccncc2)c1 | 7.68 | 9.15 |  |  | 
Cc1cc(C)cc(-c2[nH]c3ccc(C(C)(C)C(=O)N4CC5CCC(CC5)C4)cc3c2[C@H](C)CNCCCCc2ccncc2)c1 | 7.89 | 8.68 |  |  | 
Cc1cc(C)cc(-c2[nH]c3ccc(C(C)(C)C(=O)N4CC5CCC4CC5)cc3c2[C@H](C)CNCCC2CCC(=O)N(C)C2)c1 (some centres undefined) | 8.09 | 9.40 |  |  | 
Cc1cc(C)cc(-c2[nH]c3ccc(C(C)(C)C(=O)N4C[C@@H]5CC[C@H]4C5)cc3c2[C@H](C)CNCCCCc2ccncc2)c1 | 8.06 | 9.40 |  |  | 
Cc1cc(C)cc(-c2[nH]c3ccc(C(C)(C)C(=O)N4C5CCC4CC5)cc3c2[C@H](C)CNCCCCc2ccncc2)c1 | 8.24 | 9.15 |  |  | 
